Assay results as given in publication PMC7571300 (ACS Pharmacology & Translational Science, 2020).
Where two headings read alike, the source gives them in different places.

What was measured:
[1] = biological target: T1, EV-A71 2A^pro (Enterovirus A71, UniProt B9VUU3); assay: Thermal shift binding assay; details: 4 mM DTT; 40 μM compound (shikonin 10 μM); 3 μM protease
T1 sequence (B9VUU3 863-1012): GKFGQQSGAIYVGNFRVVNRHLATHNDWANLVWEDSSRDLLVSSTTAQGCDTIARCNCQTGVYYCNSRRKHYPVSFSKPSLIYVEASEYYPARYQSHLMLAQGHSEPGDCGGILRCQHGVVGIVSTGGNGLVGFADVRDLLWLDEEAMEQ
Method in brief: (§1)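 Codon-optimised 2Apro was expressed in E. coli from pET28b(+), from EV-A71/7D3 or EV-D68 US/KY/14–18953. Protease (3 μM) in 50 mM Tris pH 7.0, 150 mM NaCl, 10% glycerol, with or without 4 mM DTT, was preincubated with test compound or DMSO at 30 °C for 30 min. SYPRO orange (1×) was then added and fluorescence followed over 20–90 °C at 0.05 °C/s. Tm was taken as the transition mid log (Boltzmann model).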

[2] = biological target: T2, EV-D68 2A^pro (Enterovirus D68, UniProt A0A097BW19); assay: Thermal shift binding assay; details: 4 mM DTT; 40 μM compound (shikonin 10 μM); 3 μM protease
T2 sequence (A0A097BW19 863-1009): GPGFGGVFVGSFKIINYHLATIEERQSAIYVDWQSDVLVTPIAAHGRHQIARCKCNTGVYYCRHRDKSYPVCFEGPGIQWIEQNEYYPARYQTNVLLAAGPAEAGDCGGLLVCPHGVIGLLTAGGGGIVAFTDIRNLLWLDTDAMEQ
Method in brief: as §1

[3] = biological target: T2, EV-D68 2A^pro; assay: FRET-based enzymatic assay; type: biochemical
[4] = biological target: T1, EV-A71 2A^pro; assay: FRET-based enzymatic assay; type: biochemical
[5] = biological target: T3, EV-A71 3C^pro (Enterovirus A71, UniProt B9VUU3); assay: Thermal shift binding assay; details: 4 mM DTT; 40 μM compound (shikonin 10 μM); 3 μM protease
Method in brief: (§2)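 3Cpro (EV-A71/7D3 or EV-D68 US/KY/14–18953; codon-optimised, pET28b(+), BL21(DE3), 0.5 mM IPTG at 18 °C for 24 h, Ni-NTA purified) was used at 3 μM. Buffer was 50 mM Tris pH 7.0, 150 mM NaCl, 1 mM EDTA, 10% glycerol, with or without 4 mM DTT. Protease was preincubated with test compound or DMSO (30 °C, 30 min), then SYPRO orange (1×) added and a 20–90 °C ramp (0.05 °C/s) run. Tm came from a Boltzmann fit.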

[6] = biological target: T4, SARS-CoV-2 M^pro (Severe acute respiratory syndrome coronavirus 2, UniProt P0DTD1); type: binding
[7] = biological target: T3, EV-A71 3C^pro; assay: FRET-based enzymatic assay; type: biochemical
[8] = biological target: T5, EV-D68 3C^pro (Enterovirus D68, UniProt A0A097BW19); assay: Thermal shift binding assay; details: for Tm change, EV-D68 3C^pro: 4 mM DTT, 40 μM compound (shikonin 10 μM), 3 μM protease
T5 sequence (A0A097BW19 1550-1732): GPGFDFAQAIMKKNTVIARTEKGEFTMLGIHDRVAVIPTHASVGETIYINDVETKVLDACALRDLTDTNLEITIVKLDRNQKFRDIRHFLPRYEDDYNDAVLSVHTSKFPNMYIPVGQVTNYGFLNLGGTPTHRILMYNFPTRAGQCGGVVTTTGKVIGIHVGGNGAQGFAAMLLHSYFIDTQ
Method in brief: as §2

[9] = biological target: T5, EV-D68 3C^pro; assay: biochemical
[10] = biological target: SARS-CoV-2 PL^pro (Severe acute respiratory syndrome coronavirus 2, UniProt P0DTD1); assay: Thermal shift binding assay; details: 4 mM DTT; 40 μM compound (shikonin 10 μM); 3 μM protease
Method in brief: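 SARS-CoV-2 PLpro (ORF1ab 1564–1876, strain WIV04) was expressed from pET28b(+) in BL21(DE3) (0.5 mM IPTG, 18 °C, 24 h), Ni-NTA purified and eluted with 300 mM imidazole. Protein (3 μM) in 50 mM HEPES pH 7.5, 0.01% Triton X-100, with or without 4 mM DTT, sat with test compound or DMSO for 30 min at 30 °C. SYPRO orange (1×) was added and a 20–90 °C ramp at 0.05 °C/s applied. Tm was from a Boltzmann fit.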

[11] = in vitro; details: human, CC50 (EV-A71 CPE assay conditions), RD cells, no virus, 37 °C, no MgCl2
[12] = biological target: T4, SARS-CoV-2 M^pro; assay: Thermal shift binding assay; details: for Tm change, SARS-CoV-2 M^pro: 4 mM DTT, 40 μM compound (shikonin 10 μM), 3 μM protease
[13] = test system: SARS-CoV-2; details: at 10 μM; cited from earlier work
[14] = EV-A71 2A^pro IC50, with 4 mM DTT
[15] = EV-A71 3C^pro IC50, with 4 mM DTT
[16] = EV-D68 3C^pro IC50, with 4 mM DTT
[17] = EV-D68 2A^pro IC50, with 4 mM DTT

Row | SMILES | Tm change, EV-A71 2A^pro [1] | Tm change, EV-D68 2A^pro [2] | IC50 ([3]; EV-D68 2A^pro IC50, no DTT) [µM] | IC50 ([4]; EV-A71 2A^pro IC50, no DTT) [µM] | IC50 [4, 14] [µM] | Tm change, EV-A71 3C^pro [5] | Ligand binding to M^pro dimer ([6]; with 4 mM DTT, 10-40 μM drug) | Ligands bound per M^pro dimer ([6]; without DTT, 10-40 μM drug) | IC50 ([7]; EV-A71 3C^pro IC50, no DTT) [nM] | IC50 [7, 15] [nM] | Tm change, EV-D68 3C^pro [8] | IC50 ([9]; EV-D68 3C^pro IC50, no DTT) [nM] | IC50 [9, 16] [nM] | Tm change, SARS-CoV-2 PL^pro [10] | CC50 [11] [µM] | IC50 [3, 17] [µM] | Tm change, SARS-CoV-2 M^pro [12] | Reduction of viral replication, viral titer reduction assay [13] | other results
1 | CCC[C@H](NC(=O)[C@@H]1[C@H]2CCC[C@H]2CN1C(=O)[C@@H](NC(=O)[C@@H](NC(=O)c1cnccn1)C1CCCCC1)C(C)(C)C)C(=O)C(=O)NC1CC1 [telaprevir] | increased the Tm | increased the Tm | 0.1 | 1.8 ± 0.9 | 1.3 | – | – | – | – | – | – | – | – | – | – | – | – | – | –
2 | CC(C)=CC[C@@H](O)C1=CC(=O)c2c(O)ccc(O)c2C1=O [shikonin] | no Tm change | no Tm change | 37 ± 14.2 | 36 ± 20.5 | > 60 | no Tm change | completely disrupted | up to four ligands per dimer | 500 ± 200 | > 60000 | no Tm change | 1200 ± 700 | > 60000 | no Tm change | 0.8 | > 60 | no Tm change | – | –
3 | CCCCCCNC(=O)n1cc(F)c(=O)[nH]c1=O [carmofur] | no Tm change | no Tm change | 6.4 ± 1.3 | 12.9 ± 4.5 | > 60 | no Tm change | moderate binding | up to three ligands per dimer | 400 ± 200 | > 60000 | no Tm change | 300 | > 60000 | no Tm change | 47.2 | > 60 | no Tm change | no significant antiviral effect | Tm increase, EV-D68 3C^pro ([8]; absence of DTT, 40 μM compound): 0.87 °C; Tm increase, SARS-CoV-2 M^pro ([12]; absence of DTT, 40 μM compound): 4.76 °C
4 | O=c1c2ccccc2[se]n1-c1ccccc1 [ebselen] | no Tm change | no Tm change | 3.6 ± 1 | 5.9 ± 1.1 | > 60 | no Tm change | – | – | 1200 ± 700 | > 60000 | no Tm change | 100 | > 60000 | no Tm change | 17 | > 60 | no Tm change | – | Ligand binding to M^pro dimer [6]: completely disrupted; Ligands bound per M^pro dimer [6]: four
5 | CCN(CC)C(=S)SSC(=S)N(CC)CC [disulfiram] | no Tm change | no Tm change | 3.5 ± 0.5 | 11.8 ± 2.1 | > 60 | no Tm change | completely disrupted | up to three | 1000 ± 600 | > 60000 | no Tm change | 600 ± 100 | > 60000 | no Tm change | 8.3 | > 60 | no Tm change | ~30% | –
6 | O=c1sn(-c2cccc3ccccc23)c(=O)n1Cc1ccccc1 [tideglusib] | no Tm change | no Tm change | 1.3 ± 0.7 | 3.4 ± 2.9 | > 60 | no Tm change | did not bind | did not bind | 1200 ± 100 | > 60000 | no Tm change | 600 ± 300 | > 60000 | no Tm change | 16.6 | > 60 | no Tm change | no significant antiviral effect | –
